Laboratory results reported in ChEMBL document CHEMBL1152671, “Structure-activity relationship studies of manzamine A: amidation of positions 6 and 8 of the beta-carboline moiety” (Bioorg Med Chem, 2009).
pIC50: −log10 of the molar value. Values after ≈ are worked out from the molar mass of the structure shown. Active and inactive are the calls of the source.

Experiments:
Candida albicans [1] = assay: Antifungal activity against Candida albicans after 24 hrs by alamar blue assay
Cryptococcus neoformans [2] = assay: Antifungal activity against Cryptococcus neoformans by modified NCCLS method; format: functional, organism-based; conditions: for pIC50: Cryptococcus neoformans, read-out: IC50
Aspergillus fumigatus [3] = assay: Antifungal activity against Aspergillus fumigatus by modified NCCLS method; format: functional, organism-based
Aspergillus fumigatus [4] = assay: Antifungal activity against Aspergillus fumigatus after 24 hrs by alamar blue assay
Candida albicans [5] = assay: Antifungal activity against Candida albicans by modified NCCLS method; format: functional, organism-based; conditions: for pIC50: Candida albicans, read-out: IC50
Cryptococcus neoformans [6] = assay: Antifungal activity against Cryptococcus neoformans after 24 hrs by alamar blue assay; format: functional
[7] = Therapeutic index, ratio of TC50 for african green monkey (Cercopithecus aethiops) Vero cells to IC50 for chloroquine-sensitive Plasmodium falciparum D6 infected in african green monkey (Cercopithecus aethiops) Vero cells; format: cell-based; conditions: read-out: TI
Candida albicans [8] = test system: Candida albicans
Plasmodium falciparum [9] = assay: Antimalarial activity against chloroquine-resistant Plasmodium falciparum W2 infected in African green monkey (Cercopithecus aethiops) (Cercopithecus aethiops) Vero cells assessed as parasite LDH activity after 72 hrs; format: functional, organism-based
Plasmodium falciparum [10] = assay: Antimalarial activity against chloroquine-sensitive Plasmodium falciparum D6 infected in African green monkey (Cercopithecus aethiops) Vero cells assessed as parasite LDH activity after 72 hrs; format: functional, organism-based
[11] = Therapeutic index, ratio of TC50 for african green monkey (Cercopithecus aethiops) Vero cells to IC50 for chloroquine-resistant Plasmodium falciparum W2 infected in african green monkey (Cercopithecus aethiops) Vero cells; format: cell-based; conditions: read-out: TI
Vero = assay: Cytotoxicity against african green monkey Vero cells up to 470 nM by neutral red assay; format: cell-based; conditions: chlorocebus sabaeus
Mus musculus = assay: Toxicity in Swiss Webster mice (Mus musculus) infected with Plasmodium berghei NK65 at 30 mg/kg, perorally QD for 3 consecutive days administered 2 hrs after infection; format: organism-based; parameters: dose 30 mg/kg, route oral; conditions: in vivo, po
Summary of the method: (§1)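 Male Swiss Webster mice, 18–20 g, inoculated intraperitoneally with 2 × 10⁷ P. berghei NK-65 parasitized red blood cells taken from a donor mouse. Groups of 5 mice were dosed orally about 2 h post-infection, once daily on […], at 3.3, 10 or 30 mg/kg. Controls were vehicle and chloroquine 10 mg/kg. Mice were observed after each dose for toxicity signs. Parasitemia was read on Giemsa-stained tail-blood smears, with suppression on days 5 and 7 and cure defined as no parasitemia to day 28.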

[12] = test system: Mycobacterium intracellulare; assay: Antibacterial activity against Mycobacterium intracellular by alamar blue assay; format: functional, organism-based
[13] = test system: Mycobacterium intracellulare; assay: Antibacterial activity against Mycobacterium intracellular after 24 hrs by alamar blue assay; format: functional
Plasmodium berghei = assay: Antimalarial activity against Plasmodium berghei NK65 infected in Swiss Webster mice (Mus musculus) assessed as inhibition of parasitaemia at 30 mg/kg, perorally daily for 3 consecutive days administered 2 hrs after infection measured on day 28 post infection; format: functional; conditions: route oral; summary of the method: as §1
Pseudomonas aeruginosa = assay: Antibacterial activity against Pseudomonas aeruginosa by modified NCCLS method; format: functional, organism-based
Aspergillus fumigatus [14] = test system: Aspergillus fumigatus
Escherichia coli = assay: Antibacterial activity against Escherichia coli by modified NCCLS method; format: functional, organism-based

SMILES	pIC50 (Cryptococcus neoformans [2])	MIC (Cryptococcus neoformans [6])	MIC (Candida albicans [8])	pIC50 (Plasmodium falciparum [9])	pIC50 (Plasmodium falciparum [10])	Activity (Vero)	IC50 (Aspergillus fumigatus [3])	pIC50 [12]	MIC [13] [µM]	IC50 (Candida albicans [5])	Activity (Pseudomonas aeruginosa)	MIC (Aspergillus fumigatus [14])	Activity (Escherichia coli)	IC50 (Cryptococcus neoformans [2])	other results
C[C@@H]1[C@H](O)[C@@H](C)/C=C/C=C/C=C/C=C/C=C/C=C/C=C/[C@H](O[C@@H]2O[C@H](C)[C@@H](O)[C@H](N)[C@@H]2O)C[C@@H]2O[C@](O)(C[C@@H](O)C[C@@H](O)[C@H](O)CC[C@@H](O)C[C@@H](O)CC(=O)O[C@H]1C)C[C@H](O)[C@H]2C(=O)O [AMPHOTERICIN B]	6.04	2.71 µM (≈ 2.5 µg/mL)													MIC (Candida albicans [1]): 1.35 µM (≈ 1.25 µg/mL); pIC50 (Aspergillus fumigatus [3]; Aspergillus fumigatus, read-out: IC50): 5.79; MIC (Aspergillus fumigatus [4]): 2.7 µM (≈ 2.5 µg/mL); pIC50 (Candida albicans [5]): 6.31
O[C@]12C=C(c3nccc4c3[nH]c3ccccc34)[C@@H]3CCN(CCCC/C=C\CC1)C[C@@]31C[C@@H]3/C=C\CCCCN3[C@H]12 [MANZAMINE A]	5.73		inactive	7.96	8.10										selectivity ratio [7]: 44; pIC50 (Candida albicans [5]): 5.44; selectivity ratio [11]: 25
O=C(Nc1ccc2[nH]c3c(C4=C[C@@]5(O)CC/C=C\CCCCN6CC[C@@H]4[C@]4(C[C@@H]7/C=C\CCCCN7[C@H]45)C6)nccc3c2c1)C1CCCCC1 [6-CYCLOHEXAMIDOMANZAMINE A]	4.65	inactive	inactive	7.28	7.47	Non-toxic	Not Active	5.90	1.86 (≈ 1.25 µg/mL)	Not Active	inactive	inactive	inactive		Activity (Mus musculus): Non-toxic; inhibition in vivo at 30 mg/kg (Plasmodium berghei): 24%
CCCCCC(=O)Nc1cccc2c1[nH]c1c(C3=C[C@@]4(O)CC/C=C\CCCCN5CC[C@@H]3[C@]3(C[C@@H]6/C=C\CCCCN6[C@H]34)C5)nccc12 [8-N-HEXAMIDOMANZAMINE A]	5.42	inactive	inactive	7.19	7.49	Non-toxic	Not Active	7.52	0.468 (≈ 0.31 µg/mL)	Not Active	inactive	inactive	inactive		Activity (Mus musculus): Non-toxic; inhibition in vivo at 30 mg/kg (Plasmodium berghei): 62%
CC(=O)Nc1ccc2[nH]c3c(C4=C[C@@]5(O)CC/C=C\CCCCN6CC[C@@H]4[C@]4(C[C@@H]7/C=C\CCCCN7[C@H]45)C6)nccc3c2c1 [6-ACETAMIDOMANZAMINE A]		inactive	inactive	5.70	5.89	Non-toxic	Not Active	5.00	16.5 (≈ 10 µg/mL)	Not Active	inactive	inactive	inactive	Not Active	
CC(C)(C)C(=O)Nc1ccc2[nH]c3c(C4=C[C@@]5(O)CC/C=C\CCCCN6CC[C@@H]4[C@]4(C[C@@H]7/C=C\CCCCN7[C@H]45)C6)nccc3c2c1 [6-PIVALAMIDOANZAMINE A]		inactive	inactive	6.38	6.64	Non-toxic	Not Active	5.81	3.86 (≈ 2.5 µg/mL)	Not Active	inactive	inactive	inactive	Not Active	
CC(C)(C)CC(=O)Nc1ccc2[nH]c3c(C4=C[C@@]5(O)CC/C=C\CCCCN6CC[C@@H]4[C@]4(C[C@@H]7/C=C\CCCCN7[C@H]45)C6)nccc3c2c1		inactive	inactive	6.52	6.68	Non-toxic	Not Active	5.87	1.89 (≈ 1.25 µg/mL)	Not Active	inactive	inactive	inactive	Not Active	
